Reference: publication PMC6980386 (Traffic (Copenhagen, Denmark), 2019)

Assays:
FL huCD4 WT = FL huCD4 WT (Homo sapiens, UniProt P01730); assay: CADA down-modulation of cellular huCD4; assay type: cell-based
Outline: (§1)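 HEK293T cells, seeded overnight in DMEM with 10% serum, 1 mM sodium pyruvate and 0.075% NaHCO₃, were lipofected with full-length human CD4 (WT or mutant). Test compound in DMSO was added 6 h post-transfection as 1:5 serial dilutions (50–0.016 μM) for 48 h. Surface CD4 was stained with FITC/APC anti-CD4 (SK3) and read by flow cytometry. IC50 is 50% of the untreated signal, from four-parameter fits of ≥3 replicate experiments. FC is mutant/WT mean IC50.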

FL huCD4 L11A = FL huCD4 L11A (Homo sapiens, UniProt P01730, L11A); assay: CADA down-modulation of cellular huCD4; assay type: cell-based
Outline: as §1

FL huCD4 Q15A = FL huCD4 Q15A (Homo sapiens, UniProt P01730, Q15A); assay: CADA down-modulation of cellular huCD4; assay type: cell-based
Outline: as §1

FL huCD4 K27A = FL huCD4 K27A (Homo sapiens, UniProt P01730, K27A); assay: CADA down-modulation of cellular huCD4; assay type: cell-based
Outline: as §1

FL huCD4 V28A = FL huCD4 V28A (Homo sapiens, UniProt P01730, V28A); assay: CADA down-modulation of cellular huCD4; assay type: cell-based
Outline: as §1

huCD4_1–32-YFP WT = huCD4_1–32-YFP WT (Homo sapiens, UniProt P01730); assay: CADA inhibition of huCD4_1–32-YFP secretion; assay type: cell-based
Outline: (§2)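 HEK293T cells were grown in DMEM with 10% FBS and 10 mM HEPES, seeded and left to adhere overnight, then transiently transfected with plasmid by Lipofectamine. Test compound was added 6 h after transfection as a 1:5 serial dilution (50 to 0.016 μM) for 48 h. Secreted YFP in the supernatant was captured on GFP-Trap magnetic beads for 1 h, washed with PBS and measured by flow cytometry. IC50 is the concentration that halves the signal relative to the untreated control, taken from a four-parameter fit of at least three replicate experiments. FC is the mutant mean IC50 divided by the WT mean IC50.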

huCD4_1–32-YFP V5A = huCD4_1–32-YFP V5A (Homo sapiens, UniProt P01730, V5A); assay: CADA inhibition of huCD4_1–32-YFP secretion; assay type: cell-based
Outline: as §2

huCD4_1–32-YFP F7A = huCD4_1–32-YFP F7A (Homo sapiens, UniProt P01730, F7A); assay: CADA inhibition of huCD4_1–32-YFP secretion; assay type: cell-based
Outline: (§3)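 HEK293T cells were lipofected with human CD4 residues 1–32 fused to the N-terminus of YFP (secreted, no membrane anchor). Test compound was added 6 h post-transfection as 1:5 serial dilutions (50–0.016 μM) for 48 h. Supernatant was captured on GFP-Trap magnetic beads for 1 h, washed in PBS, and YFP was read by flow cytometry. IC50 is 50% of the untreated control, from four-parameter fits of ≥3 replicate experiments. FC is mutant/WT mean IC50.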

huCD4_1–32-YFP L10A = huCD4_1–32-YFP L10A (Homo sapiens, UniProt P01730, L10A); assay: CADA inhibition of huCD4_1–32-YFP secretion; assay type: cell-based
Outline: as §2

huCD4_1–32-YFP L11A = huCD4_1–32-YFP L11A (Homo sapiens, UniProt P01730, L11A); assay: CADA inhibition of huCD4_1–32-YFP secretion; assay type: cell-based
Outline: as §2

huCD4_1–32-YFP L12A = huCD4_1–32-YFP L12A (Homo sapiens, UniProt P01730, L12A); assay: CADA inhibition of huCD4_1–32-YFP secretion; assay type: cell-based
Outline: as §2

huCD4_1–32-YFP V13A = huCD4_1–32-YFP V13A (Homo sapiens, UniProt P01730, V13A); assay: CADA inhibition of huCD4_1–32-YFP secretion; assay type: cell-based
Outline: as §2

huCD4_1–32-YFP G25A = huCD4_1–32-YFP G25A (Homo sapiens, UniProt P01730, G25A); assay: CADA inhibition of huCD4_1–32-YFP secretion; assay type: cell-based
Outline: as §3

huCD4_1–32-YFP K26A = huCD4_1–32-YFP K26A (Homo sapiens, UniProt P01730, K26A); assay: CADA inhibition of huCD4_1–32-YFP secretion; assay type: cell-based
Outline: as §2

FL huCD4 Q15N = FL huCD4 Q15N (Homo sapiens, UniProt P01730, Q15N); assay: CADA down-modulation of cellular huCD4; assay type: cell-based; conditions: HEK293T, 48h
Outline: as §1

FL huCD4 P20L = FL huCD4 P20L (Homo sapiens, UniProt P01730, P20L); assay: CADA down-modulation of cellular huCD4; assay type: cell-based; conditions: HEK293T, 48h
Outline: as §1

FL huCD4 L10A;L18A = FL huCD4 L10A;L18A (Homo sapiens, UniProt P01730, L10A/L18A); assay: CADA down-modulation of cellular huCD4; assay type: cell-based; conditions: compared with single Leu-to-Ala mutants
Outline: as §1

FL huCD4 K27E = FL huCD4 K27E (Homo sapiens, UniProt P01730, K27E); assay: CADA down-modulation of cellular huCD4; assay type: cell-based; conditions: HEK293T, 48h
Outline: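 Transient transfection of HEK293T cells (Lipofectamine), seeded the night before. Test compound added 6 h post-transfection as a serial 1:5 dilution from 50 to 0.016 μM, then 48 h culture. Surface CD4 stained with FITC- or APC-labelled anti-human CD4 (clone SK3) and read by flow cytometry. IC50 is the concentration reducing signal to 50% of untreated control, interpolated from four-parameter curves (≥3 replicate experiments; 95% CI).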

[1] = target: truncated huCD4 D1D2 Q15A (Homo sapiens, UniProt P01730, Q15A); assay: Cell-free in vitro translation and translocation; assay type: biochemical
Outline: (§4)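 Truncated huCD4 D1D2 (lacking glycosylation sites and membrane anchor) was made by PCR and transcribed with T7. Proteinase K protection ran 30 min on ice and was quenched with PMSF. Products were separated by SDS-PAGE and imaged by phosphor imaging. The SP-cleaved band was normalised to the matching control. Data are from 2–5 independent experiments, compared with WT by Welch t test.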

[2] = target: truncated huCD4 D1D2 L16A (Homo sapiens, UniProt P01730, L16A); assay: Cell-free in vitro translation and translocation; assay type: biochemical; conditions: 15 μM CADA
Outline: as §4

[3] = target: truncated huCD4 D1D2 P20A (Homo sapiens, UniProt P01730, P20A); assay: Cell-free in vitro translation and translocation; assay type: biochemical
Outline: as §4

[4] = + less, − more sensitive to CADA
[5] = read-out: Cellular huCD4 IC50 (μM) Mean, HEK293T, CADA 48h
[6] = read-out: Secreted YFP IC50 (μM) Mean, HEK293T, CADA 48h

`C=C1CN(S(=O)(=O)c2ccc(C)cc2)CCCN(Cc2ccccc2)CCCN(S(=O)(=O)c2ccc(C)cc2)C1` [CADA, Cyclotriazadisulfonamide] was tested, and the “Cellular huCD4 FC (fold change of mean IC50 relative to WT)” value (FL huCD4 WT; [4]) was 1.00, the IC50 (FL huCD4 WT; [5]) was 0.54 µM and the “Cellular huCD4 FC (fold change of mean IC50 relative to WT)” value (FL huCD4 L11A; [4]) was −4.5. For the same molecule, the IC50 (FL huCD4 L11A; [5]) was 0.12 µM, the “Cellular huCD4 FC (fold change of mean IC50 relative to WT)” value (FL huCD4 Q15A; [4]) was “>+93” and the IC50 (FL huCD4 Q15A; [5]) was > 50 µM. For the same molecule, the “Cellular huCD4 FC (fold change of mean IC50 relative to WT)” value (FL huCD4 K27A; [4]) was “+2.4”, the IC50 (FL huCD4 K27A; [5]) was 1.3 µM and the “Cellular huCD4 FC (fold change of mean IC50 relative to WT)” value (FL huCD4 V28A; [4]) was 1.00. For the same molecule, the IC50 (FL huCD4 V28A; [5]) was 0.54 µM, the “Secreted YFP FC (fold change of mean IC50 relative to WT)” value (huCD4_1–32-YFP WT; [4]) was 1.00 and the IC50 (huCD4_1–32-YFP WT; [6]) was 1.27 µM. The “Secreted YFP FC (fold change of mean IC50 relative to WT)” value (huCD4_1–32-YFP V5A; [4]) was −3.8, the IC50 (huCD4_1–32-YFP V5A; [6]) was 0.33 µM and the “Secreted YFP FC (fold change of mean IC50 relative to WT)” value (huCD4_1–32-YFP F7A; [4]) was −2.8. The IC50 (huCD4_1–32-YFP F7A; [6]) was 0.46 µM, the “Secreted YFP FC (fold change of mean IC50 relative to WT)” value (huCD4_1–32-YFP L10A; [4]) was −2.1 and the IC50 (huCD4_1–32-YFP L10A; [6]) was 0.6 µM. The “Secreted YFP FC (fold change of mean IC50 relative to WT)” value (huCD4_1–32-YFP L11A; [4]) was −3.3, the IC50 (huCD4_1–32-YFP L11A; [6]) was 0.38 µM and the “enhanced CADA sensitivity relative to WT” value (huCD4_1–32-YFP L12A) was 5 fold. For the same molecule, the “Secreted YFP FC (fold change of mean IC50 relative to WT)” value (huCD4_1–32-YFP L12A; [4]) was −5.3, the IC50 (huCD4_1–32-YFP L12A; [6]) was 0.24 µM and the “Secreted YFP FC (fold change of mean IC50 relative to WT)” value (huCD4_1–32-YFP V13A; [4]) was −2.8. The IC50 (huCD4_1–32-YFP V13A; [6]) was 0.46 µM, the “Secreted YFP FC (fold change of mean IC50 relative to WT)” value (huCD4_1–32-YFP G25A; [4]) was −3.6 and the IC50 (huCD4_1–32-YFP G25A; [6]) was 0.35 µM. The “Secreted YFP FC (fold change of mean IC50 relative to WT)” value (huCD4_1–32-YFP K26A; [4]) was “>+39”, the IC50 (huCD4_1–32-YFP K26A; [6]) was > 50 µM and the “sensitivity to CADA” value (FL huCD4 Q15N) was “partially restored CADA sensitivity”. For the same molecule, the “sensitivity to CADA” value (FL huCD4 P20L) was “completely resistant to CADA”, the “sensitivity to CADA” value (FL huCD4 L10A;L18A) was “further enhanced the effect” and the “sensitivity to CADA” value (FL huCD4 K27E) was “copied the alanine substitution phenotypes”. The “inhibitory effect of CADA on protein translocation compared to WT” value ([1]; 15 μM CADA) was “significantly reduced”, the “impact of CADA on co-translational translocation” value ([1]; increasing doses of CADA) was “significantly reduced” and the “sensitivity of translocation towards CADA compared to WT” value [2] was “higher sensitivity towards CADA”. The “inhibitory effect of CADA on protein translocation compared to WT” value ([3]; 15 μM CADA) was “significantly reduced” and the “effect of CADA on co-translational translocation” value ([3]; increasing doses of CADA) was “still responded to CADA, although to a lesser extent as compared to WT huCD4”.
